Several values for one entry are separate records, joined by “and”; a condition that tells them apart may be missing. Equal entries are not always repeated.
Experiments:
[1] = biological target: Neuronal acetylcholine receptor; alpha3/beta2 (Rattus norvegicus, UniProt P04757+P12390); assay: Inhibition of rat Nicotinic acetylcholine receptor alpha3-beta2 expressed in Xenopus Oocytes; assay type: cell-based
How it was run: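 Rat nAChR subunit cRNAs (50 nL, 5–50 ng/µL) injected into Xenopus oocytes, kept at 19 °C in ND96 pH 7.4 with gentamycin; two-electrode voltage clamp at −70 mV, 2–10 days post-injection. Peptide added to static bath, 3–10 min before agonist; sub-1 nM also perfused 10–15 min. IC50 from fitted concentration–response curves with Hill slope.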

[2] = Inhibition ratio of rat alpha 3 beta 2 nicotinic acetylcholine receptor (nAChR) to that of at alpha 7 nicotinic acetylcholine receptor (nAChR)
[3] = biological target: Neuronal acetylcholine receptor subunit alpha-7 (Rattus norvegicus, UniProt Q05941); assay: Compound was evaluated for inhibition of rat Nicotinic acetylcholine receptor alpha-7 (nAChR) in Xenopus Oocytes; assay type: cell-based
How it was run: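 Rat α7 nAChR cRNA (5–50 ng/µL, 50 nL) injected into Xenopus oocytes kept at 19 °C in ND96 (pH 7.4) plus gentamycin; two-electrode voltage clamp 2–10 days later at −70 mV. Peptide applied once three agonist responses differed <10%, added to static bath and incubated 3–10 min before agonist. IC50 and nH from concentration–response curve fit; 95% confidence intervals.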

Sequence of Neuronal acetylcholine receptor; alpha3/beta2 (P04757 whole entry, the tested form may be a part): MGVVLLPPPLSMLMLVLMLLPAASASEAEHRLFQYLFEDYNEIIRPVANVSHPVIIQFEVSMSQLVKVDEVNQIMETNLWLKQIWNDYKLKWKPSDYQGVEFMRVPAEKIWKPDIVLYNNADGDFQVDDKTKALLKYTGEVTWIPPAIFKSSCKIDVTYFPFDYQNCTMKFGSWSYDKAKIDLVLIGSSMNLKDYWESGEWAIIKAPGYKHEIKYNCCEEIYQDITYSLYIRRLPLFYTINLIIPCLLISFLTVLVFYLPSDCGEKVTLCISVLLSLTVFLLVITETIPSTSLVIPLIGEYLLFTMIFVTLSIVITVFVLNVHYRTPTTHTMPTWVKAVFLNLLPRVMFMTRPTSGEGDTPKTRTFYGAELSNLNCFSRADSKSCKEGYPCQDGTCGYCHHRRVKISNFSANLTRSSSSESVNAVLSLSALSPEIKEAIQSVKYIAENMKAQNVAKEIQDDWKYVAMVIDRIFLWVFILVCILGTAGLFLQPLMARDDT
Sequence of Neuronal acetylcholine receptor; alpha3/beta2 (P12390 whole entry, the tested form may be a part): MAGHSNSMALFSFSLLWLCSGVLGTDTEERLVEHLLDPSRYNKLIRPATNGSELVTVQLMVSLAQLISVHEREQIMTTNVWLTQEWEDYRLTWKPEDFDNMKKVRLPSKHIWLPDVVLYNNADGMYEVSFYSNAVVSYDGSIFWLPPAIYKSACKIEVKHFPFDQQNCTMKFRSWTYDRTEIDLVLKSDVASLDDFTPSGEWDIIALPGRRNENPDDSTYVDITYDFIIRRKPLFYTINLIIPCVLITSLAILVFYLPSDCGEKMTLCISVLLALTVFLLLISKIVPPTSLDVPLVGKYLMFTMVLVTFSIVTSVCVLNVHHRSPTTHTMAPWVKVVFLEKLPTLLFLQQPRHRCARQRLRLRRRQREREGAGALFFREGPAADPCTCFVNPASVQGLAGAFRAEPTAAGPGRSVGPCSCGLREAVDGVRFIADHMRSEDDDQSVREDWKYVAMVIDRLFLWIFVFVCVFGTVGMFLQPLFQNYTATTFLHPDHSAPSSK
Sequence of Neuronal acetylcholine receptor subunit alpha-7 (Q05941 whole entry): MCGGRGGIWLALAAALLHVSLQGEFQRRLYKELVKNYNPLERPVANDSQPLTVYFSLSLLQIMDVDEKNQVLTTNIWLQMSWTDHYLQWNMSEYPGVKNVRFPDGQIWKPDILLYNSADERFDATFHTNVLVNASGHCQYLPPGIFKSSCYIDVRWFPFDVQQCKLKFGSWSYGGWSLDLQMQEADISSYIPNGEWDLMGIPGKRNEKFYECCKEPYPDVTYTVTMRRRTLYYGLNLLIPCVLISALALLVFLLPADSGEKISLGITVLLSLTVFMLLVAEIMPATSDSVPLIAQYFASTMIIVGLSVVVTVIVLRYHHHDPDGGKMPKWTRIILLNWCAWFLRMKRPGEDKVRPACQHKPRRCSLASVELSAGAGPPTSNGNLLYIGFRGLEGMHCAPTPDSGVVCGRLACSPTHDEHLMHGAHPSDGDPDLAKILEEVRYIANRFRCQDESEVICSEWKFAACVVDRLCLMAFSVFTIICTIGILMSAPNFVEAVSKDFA

CC(C)C[C@H](NC(=O)[C@H](CC(N)=O)NC(=O)[C@H](CO)NC(=O)[C@H](Cc1cnc[nH]1)NC(=O)[C@H](CCC(=O)O)NC(=O)[C@H](CC(C)C)NC(=O)[C@H](Cc1cnc[nH]1)NC(=O)[C@H](CS)NC(=O)[C@@H](NC(=O)[C@@H]1CCCN1C(=O)[C@H](CC(N)=O)NC(=O)[C@H](CO)NC(=O)[C@H](CS)NC(=O)[C@H](CS)NC(=O)CN)C(C)C)C(=O)N[C@@H](CS)C(N)=O
IC50 [1]: 500 pM

C[C@H](NC(=O)[C@H](C)NC(=O)[C@H](CS)NC(=O)[C@H](C)NC(=O)[C@H]1CCCN1C(=O)[C@H](Cc1cnc[nH]1)NC(=O)[C@H](CO)NC(=O)[C@H](CS)NC(=O)[C@@H](N)CS)C(=O)N[C@@H](CC(N)=O)C(=O)N[C@@H](CC(N)=O)C(=O)N[C@@H](CCC(N)=O)C(=O)N[C@@H](CC(=O)O)C(=O)N[C@@H](Cc1ccc(O)cc1)C(=O)N[C@@H](CS)C(N)=O
IC50 [1]: 5840 pM

C[C@H](NC(=O)[C@H](C)NC(=O)[C@H](CS)NC(=O)[C@H](C)NC(=O)[C@H]1CCCN1C(=O)[C@H](Cc1cnc[nH]1)NC(=O)[C@H](CO)NC(=O)[C@H](CS)NC(=O)[C@H](CS)NC(=O)CNC(=O)CN)C(=O)N[C@@H](CC(N)=O)C(=O)N[C@@H](CC(N)=O)C(=O)N[C@@H](CCC(N)=O)C(=O)N[C@@H](CC(=O)O)C(=O)N[C@@H](Cc1ccc(OS(=O)(=O)O)cc1)C(=O)N[C@@H](CS)C(N)=O
IC50 [1]: 640 pM

C[C@H](NC(=O)[C@H](CS)NC(=O)[C@H](C)NC(=O)[C@H]1CCCN1C(=O)[C@H](CC1=CNCN1)NC(=O)[C@H](CO)NC(=O)[C@H](CS)NC(=O)[C@H](CS)NC(=O)CN)C(=O)N[C@@H](CC(N)=O)C(=O)N[C@@H](CC(N)=O)C(=O)N[C@@H](CCC(N)=O)C(=O)N[C@@H](CC(=O)O)C(=O)N[C@@H](Cc1ccc(O)cc1)C(=O)N[C@@H](CS)C(N)=O
IC50 [1]: 170 pM

CC(C)C[C@H](NC(=O)[C@H](CC(N)=O)NC(=O)[C@H](CO)NC(=O)[C@H](Cc1c[nH]cn1)NC(=O)[C@H](CCC(=O)O)NC(=O)[C@H](CC(C)C)NC(=O)[C@H](Cc1c[nH]cn1)NC(=O)[C@H](CS)NC(=O)[C@@H](NC(=O)[C@@H]1CCCN1C(=O)[C@H](CC(N)=O)NC(=O)[C@H](CO)NC(=O)[C@H](CS)NC(=O)[C@H](CS)NC(=O)CN)C(C)C)C(=O)N[C@@H](CS)C(N)=O
Ratio [2]: 0.0025

CC[C@H](C)[C@H](NC(=O)[C@H](Cc1c[nH]cn1)NC(=O)[C@H](CCC(N)=O)NC(=O)[C@H](CC(N)=O)NC(=O)[C@H](CC(N)=O)NC(=O)CNC(=O)[C@H](C)NC(=O)[C@H](CS)NC(=O)[C@H](C)NC(=O)[C@@H]1CCCN1C(=O)[C@H](Cc1c[nH]cn1)NC(=O)[C@H](CO)NC(=O)[C@H](CS)NC(=O)[C@H](CS)NC(=O)CN)C(=O)N[C@@H](CS)C(N)=O
IC50 [1]: 1100 pM

C[C@H](NC(=O)[C@H](C)NC(=O)[C@H](CS)NC(=O)[C@H](C)NC(=O)[C@H]1CCCN1C(=O)[C@H](Cc1cnc[nH]1)NC(=O)[C@H](CO)NC(=O)[C@H](CS)NC(=O)[C@H](CS)NC(=O)CNC(=O)CN)C(=O)N[C@@H](CC(N)=O)C(=O)N[C@@H](CC(N)=O)C(=O)N[C@@H](CCC(N)=O)C(=O)N[C@@H](CC(=O)O)C(=O)N[C@@H](Cc1ccc(O)cc1)C(=O)N[C@@H](CS)C(=O)O
IC50 [1]: 540 pM

C[C@H](NC(=O)[C@H](C)NC(=O)[C@H](CS)NC(=O)[C@H](C)NC(=O)[C@H]1CCCN1C(=O)[C@H](Cc1c[nH]cn1)NC(=O)[C@H](CO)NC(=O)[C@H](CS)NC(=O)[C@H](CS)NC(=O)CNC(=O)CN)C(=O)N[C@@H](CC(N)=O)C(=O)N[C@@H](CC(N)=O)C(=O)N[C@@H](CCC(N)=O)C(=O)N[C@@H](CC(=O)O)C(=O)N[C@@H](Cc1ccc(O)cc1)C(=O)N[C@@H](CS)C(N)=O
Ratio [2]: 0.004 | IC50 [3]: 76000 pM | IC50 [1]: 280 pM and 300 pM

C[C@H](NC(=O)[C@H](C)NC(=O)[C@H](CS)NC(=O)[C@H](C)NC(=O)[C@H]1CCCN1C(=O)[C@H](Cc1c[nH]cn1)NC(=O)[C@H](CO)NC(=O)[C@H](CS)NC(=O)[C@H](CS)NC(=O)CNC(=O)CNC(=O)CN)C(=O)N[C@@H](CC(N)=O)C(=O)N[C@@H](CC(N)=O)C(=O)N[C@@H](CCC(N)=O)C(=O)N[C@@H](CC(=O)O)C(=O)N[C@@H](Cc1ccc(O)cc1)C(=O)N[C@@H](CS)C(N)=O
IC50 [1]: 200 pM

From ChEMBL document CHEMBL1148487, “Chemical and functional identification and characterization of novel sulfated alpha-conotoxins from the cone snail Conus anemone” (J Med Chem, 2004)
